Source: ChEMBL document CHEMBL4316597, “Design, Synthesis, and Biological Evaluation of Itaconic Acid Derivatives as Potential Anti-Influenza Agents” (J Med Chem, 2019)
pEC50: −log10 of the molar value. Activity calls are given as the source filed them. No cut-off for these calls is given here.

Experiments:
Influenza A virus [1] = test: Antiviral activity against Influenza A virus (A/WSN/33) infected in MDCK cells assessed as reduction in virus-induced cytopathic effect after 72 hrs by crystal violet-staining based assay; assay type: functional, organism-based; details: A/WSN/1933(H1N1)
Summary of the method: (§1)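 Cells seeded at 2 × 10^4/well in E10 (DMEM, 10% FBS), 16–24 h at 37 °C/5% CO2, washed with DPBS, then infected at nine-fold TCID50 with or without serial compound concentrations. Influenza is run in MDCK and enterovirus/rhinovirus in RD. Incubated 72 h, fixed in 4% paraformaldehyde, stained with 0.1% crystal violet, and read for cell density. EC50 = 50% CPE inhibition by Reed–Muench; mean ± S.D. of at least three runs.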

[2] = Cytotoxicity against MDCK cells assessed as cell death after 72 hrs by MTT assay; assay type: cell-based, Canis lupus familiaris; details: dog
Summary of the method: (§2)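 MDCK or RD cells at 2 × 10^4/well in E10, overnight at 37 °C/5% CO2, DPBS wash, then exposed to graded compound concentrations for 72 h. MTT added for 3 h, formazan dissolved in DMSO, absorbance read at 570 nm. CC50 (50% cell death) by Reed–Muench.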

enterovirus D68 = test: Antiviral activity against Enterovirus D68 TW/2795/2014 clade B3 infected in human RD cells after 72 hrs by crystal violet-staining based assay; assay type: functional, organism-based; details: Enterovirus D, TW/2795/2014 clade B3, RD; summary of the method: as §1
[3] = Selectivity ratio of CC50 for MDCK cells to EC50 for Influenza A virus (A/WSN/33); assay type: toxicity; details: dog, read-out: Ratio CC50/EC50
Summary of the method: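 SI is calculated as CC50 (MDCK, 72 h MTT) divided by EC50 (72 h crystal-violet CPE assay in MDCK).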

Influenza A virus [4] = test: Antiviral activity against Influenza A virus (A/WSN/33) infected in MDCK cells at 1 uM added at 3 hrs to 9 hrs post infection and measured after 9 hrs by plaque assay; assay type: functional, organism-based; details: A/WSN/1933(H1N1)
Summary of the method: (§3)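 MDCK monolayers exposed to compound (1 or 10 μM) over windows of −3, −1, 0, 3 or 6 to 9 h pi. A/WSN/33 adsorbed at MOI 0.1 from −1 to 0 h, then removed with a PBS wash. Supernatant taken at 9 h pi and titred by plaque assay, normalised to virus-only (100%). Average of three independent experiments.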

[5] = Cytotoxicity against human RD cells assessed as cell death after 72 hrs by MTT assay; assay type: cell-based; summary of the method: as §2
Influenza A virus [6] = test: Inhibition of viral protein sub-cellular distribution in Influenza A virus (A/WSN/33) infected in MDCK cells assessed as reduction in M1 protein distribution to cytoplasm at 1 uM measured after 9 hrs post infection by IF-staining based microscopy; assay type: functional, organism-based; details: A/WSN/1933(H1N1)
Summary of the method: (§4)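 MDCK cells grown on coverslips (2 × 10^5/well, 16 h), infected at MOI 0.1 for 1 h, washed, then kept in E0 with test compound (1 or 10 μM) or LMB 10 nM; DMSO 0.05% as mock. Fixed at 9 h pi in 4% paraformaldehyde and immunostained for M1, NP, NS2 or PA (1:50), with Hoechst nuclear stain. Viewed by confocal microscopy at 63×. NP nuclear/cytoplasmic intensity ratio quantified; three independent experiments.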

[7] = Selectivity ratio of CC50 for human RD cells to EC50 for Enterovirus A71 TW/4643/1998; assay type: toxicity; details: read-out: Ratio CC50/EC50
Summary of the method: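 RD cells (2 × 10^4/well, DMEM 10% FBS, 16–24 h) infected with enterovirus at nine-fold TCID50 with compound, 72 h, 37 °C, 5% CO2. Cells were fixed in 4% paraformaldehyde, stained with 0.1% crystal violet, and EC50 taken by Reed–Muench. CC50 came from 72 h exposure of uninfected RD cells, MTT 3 h, A570, Reed–Muench. SI = CC50/EC50; three independent experiments.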

Enterovirus [8] = test: Antiviral activity against Rhinovirus 71803 infected in human RD cells after 72 hrs by crystal violet-staining based assay; assay type: functional, organism-based; details: Enterovirus, 71803, RD; summary of the method: as §1
Influenza A virus [9] = test: Antiviral activity against Influenza A virus (A/WSN/33) infected in MDCK cells at 1 uM added at -1 hrs to 9 hrs post infection and measured after 9 hrs by plaque assay; assay type: functional, organism-based; details: A/WSN/1933(H1N1); summary of the method: as §3
[10] = Selectivity ratio of CC50 for MDCK cells to EC50 for Influenza A virus A/TW/3446/02 (H3N2); assay type: toxicity; details: dog, read-out: Ratio CC50/EC50
Summary of the method: (§5)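 MDCK cells (2 × 10^4/well, E10, 16–24 h) infected at nine-fold TCID50 with compound for 72 h, 37 °C, 5% CO2. Cells were fixed in 4% paraformaldehyde and stained with crystal violet; EC50 is from Reed–Muench. For CC50, cells had compound alone for 72 h, then MTT 3 h, DMSO, A570, Reed–Muench. SI = CC50/EC50; three independent experiments.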

Enterovirus [11] = test: Antiviral activity against Rhinovirus 71903 infected in human RD cells after 72 hrs by crystal violet-staining based assay; assay type: functional, organism-based; details: Enterovirus, 71903, RD; summary of the method: as §1
Enterovirus A71 = test: Antiviral activity against Enterovirus A71 TW/4643/1998 infected in human RD cells after 72 hrs by crystal violet-staining based assay; assay type: functional, organism-based; details: Enterovirus A, TW/4643/1998, RD; summary of the method: as §1
MDCK [12] = test: Inhibition of CRM1 in MDCK cells infected with Influenza A virus (A/WSN/33) assessed as reduction in CRM1-mediated viral protein nuclear export by measuring reduction in NP protein distribution to cytoplasm at 1 uM measured after 9 hrs post infection by IF-staining based microscopy; assay type: cell-based; details: Canis lupus familiaris; summary of the method: as §4
[13] = Selectivity ratio of CC50 for MDCK cells to EC50 for pandemic Influenza A virus A/TW/2235/09 (H1N1) SO4; assay type: toxicity; details: dog, read-out: Ratio CC50/EC50; summary of the method: as §5
Influenza A virus [14] = test: Antiviral activity against Influenza A virus A/TW/3446/02 (H3N2) infected in MDCK cells after 72 hrs by crystal violet-staining based assay; assay type: functional, organism-based; summary of the method: as §1
[15] = molecular target: Hemagglutinin (Influenza A virus) (UniProt B4URE7); test: Inhibition Influenza A virus (A/WSN/33) HA infected in guinea pig RBC assessed as reduction in hemagglutination at serial dilution from 50 uM after 1 hr by HAI assay; details: Influenza A virus (A/WSN/1933(H1N1))
Chain of Hemagglutinin (Influenza A virus) (B4URE7 as listed by the source): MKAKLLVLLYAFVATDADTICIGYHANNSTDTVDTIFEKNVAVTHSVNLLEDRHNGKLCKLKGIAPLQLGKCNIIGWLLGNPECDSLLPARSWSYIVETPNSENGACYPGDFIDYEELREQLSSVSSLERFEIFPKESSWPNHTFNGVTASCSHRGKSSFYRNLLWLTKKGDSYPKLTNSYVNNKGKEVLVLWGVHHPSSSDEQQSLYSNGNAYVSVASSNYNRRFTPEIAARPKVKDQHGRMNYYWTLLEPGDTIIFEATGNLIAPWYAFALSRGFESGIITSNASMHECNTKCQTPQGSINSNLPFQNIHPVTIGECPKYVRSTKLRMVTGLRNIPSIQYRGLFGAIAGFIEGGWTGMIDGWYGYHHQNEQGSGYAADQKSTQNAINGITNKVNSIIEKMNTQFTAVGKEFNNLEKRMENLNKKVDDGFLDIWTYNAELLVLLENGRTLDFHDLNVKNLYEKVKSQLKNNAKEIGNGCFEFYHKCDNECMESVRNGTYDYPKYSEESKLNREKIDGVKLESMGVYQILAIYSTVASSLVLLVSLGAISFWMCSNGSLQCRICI
Summary of the method: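 Virus titrated on 0.5% guinea pig RBCs to define 1 HA unit; 4 HA units used. Compound two-fold serially diluted from 50 µM and mixed with virus for 30 min at room temperature, or tested without virus for direct agglutination. 0.5% RBCs then added and agglutination scored after 1 h. DMSO/RBC-only and virus-only controls included.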

Influenza A virus [16] = test: Antiviral activity against pandemic Influenza A virus A/TW/2235/09 (H1N1) SO4 infected in MDCK cells after 72 hrs by crystal violet-staining based assay; assay type: functional, organism-based; details: A/TW/2235/09 (H1N1) SO4, MDCK; summary of the method: as §1
MDCK [17] = test: Inhibition of CRM1 in MDCK cells infected with Influenza A virus (A/WSN/33) assessed as reduction in CRM1-mediated viral protein nuclear export by measuring reduction in NP protein distribution to cytoplasm at 10 nM measured after 9 hrs post infection by IF-staining based microscopy; assay type: cell-based; details: Canis lupus familiaris; summary of the method: as §4
Influenza A virus [18] = test: Antiviral activity against Influenza A virus (A/WSN/33) infected in MDCK cells assessed as reduction in NS2 protein distribution to cytoplasm at 10 nM measured after 9 hrs post infection by IF-staining based microscopy; assay type: functional, organism-based; details: A/WSN/1933(H1N1); summary of the method: as §4
Influenza A virus [19] = test: Inhibition of viral protein sub-cellular distribution in Influenza A virus (A/WSN/33) infected in MDCK cells assessed as reduction in PA protein distribution to cytoplasm at 10 nM measured after 9 hrs post infection by IF-staining based microscopy; assay type: functional, organism-based; details: A/WSN/1933(H1N1); summary of the method: as §4
Influenza A virus [20] = test: Inhibition of viral protein sub-cellular distribution in Influenza A virus (A/WSN/33) infected in MDCK cells assessed as reduction in NS2 protein distribution to cytoplasm at 10 nM measured after 9 hrs post infection by IF-staining based microscopy; assay type: functional, organism-based; details: A/WSN/1933(H1N1); summary of the method: as §4
Influenza A virus [21] = test: Antiviral activity against Influenza A virus (A/WSN/33) infected in MDCK cells assessed as reduction in M1 protein distribution to cytoplasm at 10 nM measured after 9 hrs post infection by IF-staining based microscopy; assay type: functional, organism-based; details: A/WSN/1933(H1N1); summary of the method: as §4
Influenza A virus [22] = test: Antiviral activity against Influenza A virus (A/WSN/33) infected in MDCK cells assessed as reduction in PA protein distribution to cytoplasm at 10 nM measured after 9 hrs post infection by IF-staining based microscopy; assay type: functional, organism-based; details: A/WSN/1933(H1N1); summary of the method: as §4
Influenza A virus [23] = test: Inhibition of viral protein sub-cellular distribution in Influenza A virus (A/WSN/33) infected in MDCK cells assessed as reduction in M1 protein distribution to cytoplasm at 10 nM measured after 9 hrs post infection by IF-staining based microscopy; assay type: functional, organism-based; details: A/WSN/1933(H1N1); summary of the method: as §4
Influenza A virus [24] = test: Antiviral activity against Influenza A virus (A/WSN/33) infected in MDCK cells assessed as reduction in NP protein distribution to cytoplasm at 10 nM measured after 9 hrs post infection by IF-staining based microscopy; assay type: functional, organism-based; details: A/WSN/1933(H1N1); summary of the method: as §4

Structure (SMILES) | pEC50 (Influenza A virus [1]) | CC50 at 72 h [2] [µM] | selectivity ratio [3] | also measured
C=C(CC(=O)Nc1ccc(F)cc1C(F)(F)F)C(=O)O | < 4.30 | > 110 | – | –
C=C(CC(=O)Nc1ccc(Cl)cc1F)C(=O)O | < 4.30 | > 110 | – | –
C=C(CC(=O)Nc1ccc(C(F)(F)F)cc1F)C(=O)Nc1ccc(C(F)(F)F)cc1F | 6.85 | > 110 | > 785 | pEC50 (enterovirus D68): < 4.30; Activity (Influenza A virus [4]): Active; CC50 at 72 h [5]: 9.31 µM; inhibition (Influenza A virus [6]): inactive; selectivity ratio [7]: 1; pEC50 (Enterovirus [8]): < 4.30; Activity (Influenza A virus [9]): Active; selectivity ratio [10]: > 114; pEC50 (Enterovirus [11]): < 4.30; pEC50 (Enterovirus A71): 5.17; inhibition (MDCK [12]): Active; selectivity ratio [13]: > 67; pEC50 (Influenza A virus [14]): 6.02; inhibition [15]: inactive; pEC50 (Influenza A virus [16]): 5.79
C=C(CC(=O)NCc1cc(F)ccc1F)C(=O)NCc1cc(F)ccc1F | < 4.30 | > 110 | – | –
C=C(CC(=O)Nc1ccc(OC)cc1F)C(=O)Nc1ccc(OC)cc1F | 4.51 | > 110 | > 3 | –
C=C(CC(=O)Nc1ccc(Cl)cc1F)C(=O)Nc1ccc(Cl)cc1F | 6.17 | > 110 | > 164 | –
C=C(CC(=O)Nc1cc(F)ccc1F)C(=O)O | < 4.30 | > 110 | – | –
C=C(CC(=O)Nc1cc(C(F)(F)F)ccc1F)C(=O)O | < 4.30 | > 110 | – | –
C=C(CC(=O)Nc1cccc(C(F)(F)F)c1)C(=O)O | < 4.30 | > 110 | – | –
C=C(CC(=O)Nc1cc(F)ccc1C(F)(F)F)C(=O)O | < 4.30 | > 110 | – | –
C=C(CC(=O)Nc1ccc(F)cc1F)C(=O)O | < 4.30 | > 110 | – | –
CCC(=C/[C@H](C)C/C=C/C(C)=C/[C@@H](C)C(=O)[C@@H](C)[C@H](O)[C@@H](C)C/C(C)=C/C(=O)O)/C=C/[C@@H]1OC(=O)C=C[C@@H]1C [LEPTOMYCIN B] | 6.74 | > 0.88 | > 4 | inhibition (MDCK [17]): Active; Activity (Influenza A virus [18]): inactive; inhibition (Influenza A virus [19]): inactive; inhibition (Influenza A virus [20]): inactive; Activity (Influenza A virus [21]): inactive; Activity (Influenza A virus [22]): inactive; inhibition (Influenza A virus [23]): inactive; Activity (Influenza A virus [24]): Active
C=C(CC(=O)Nc1cc(Cl)ccc1F)C(=O)Nc1cc(Cl)ccc1F | 6.74 | 19.9 | 111 | –
